Laboratory results published in ChEMBL document CHEMBL3351625, “Ethyl 2-(benzylidene)-7-methyl-3-oxo-2,3-dihydro-5H-thiazolo[3,2-a]pyrimidine-6-carboxylate analogues as a new scaffold for protein kinase casein kinase 2 inhibitor” (Bioorg Med Chem, 2014).
Active and inactive are the calls of the source. The rule behind the calls is not given here.

Key:
SNU878 = assay: Cytotoxicity against human SNU878 cells assessed as cell viability at 10 uM after 24 hrs by MTT assay; format: functional, cell-based
Procedure, shortened: (§1)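 Lines from Korea Cell Line Bank, kept in RPMI1640 with serum and penicillin/streptomycin at 37 °C, 5% CO2. Seeded at 1 × 10⁴ cells/well and grown 24 h, then exposed to the inhibitor for 24 h. MTT added at 4 mg/mL final for 2 h, formazan taken up in DMSO, absorbance read at 570 nm. Run in quadruplicate.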

SK-HEP1 [1] = assay: Cytotoxicity against human SKHEP1 cells assessed as cell viability at 10 uM after 24 hrs by MTT assay; format: functional, cell-based
MKN-28 [2] = assay: Cytotoxicity against human MKN28 cells assessed as cell viability at 10 uM after 24 hrs by MTT assay; format: functional, cell-based; procedure, shortened: as §1
TE-2 [3] = assay: Cytotoxicity against human TE2 cells expressing CK2 assessed as cell viability at 10 uM after 24 hrs by MTT assay; format: functional, cell-based
Procedure, shortened: (§2)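 Esophageal TE2 cells stably carrying GFP or CK2α were plated at 1 × 10⁴ cells/well and grown 24 h. They were then exposed for 24 h, given MTT at 4 mg/mL final for 2 h, formazan dissolved in DMSO, absorbance at 570 nm.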

TE-2 [4] = assay: Cytotoxicity against GFP-tagged human TE2 cells assessed as cell viability at 10 uM after 24 hrs by MTT assay; format: functional, cell-based; procedure, shortened: as §2
SNU761 = assay: Cytotoxicity against human SNU761 cells assessed as cell viability at 10 uM after 24 hrs by MTT assay; format: functional, cell-based; procedure, shortened: as §1
NCI-N87 = assay: Cytotoxicity against human NCI-N87 cells assessed as cell viability at 10 uM after 24 hrs by MTT assay; format: functional, cell-based; procedure, shortened: as §1
SNU484 = assay: Cytotoxicity against human SNU484 cells assessed as cell viability at 10 uM after 24 hrs by MTT assay; format: functional, cell-based; procedure, shortened: as §1
Hep 3B2 = assay: Cytotoxicity against human Hep3B cells assessed as cell viability at 10 uM after 24 hrs by MTT assay; format: functional, cell-based
Procedure, shortened: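 Hep3B kept in Dulbecco's Modified Eagle's Medium with serum and antibiotics at 37 °C, 5% CO2. Seeded at 1 × 10⁴ cells/well and grown 24 h, then exposed for 24 h. MTT at 4 mg/mL final for 2 h, DMSO solubilisation, A570. Quadruplicate.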

MKN-74 = assay: Cytotoxicity against human MKN74 cells assessed as cell viability at 10 uM after 24 hrs by MTT assay; format: functional, cell-based; procedure, shortened: as §1
AGS [5] = assay: Cytotoxicity against human AGS cells assessed as cell viability at 10 uM after 24 hrs by MTT assay; format: functional, cell-based
Procedure, shortened: (§3)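 AGS and HepG2 kept in Modified Eagle's Medium with serum and antibiotics at 37 °C, 5% CO2. Seeded at 1 × 10⁴ cells/well and grown 24 h, then exposed for 24 h. MTT at 4 mg/mL final for 2 h, formazan dissolved in DMSO, A570. Quadruplicate.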

MKN-1 [6] = assay: Cytotoxicity against human MKN1 cells assessed as cell viability at 10 uM after 24 hrs by MTT assay; format: functional, cell-based; procedure, shortened: as §1
MKN-45 = assay: Cytotoxicity against human MKN45 cells assessed as cell viability at 10 uM after 24 hrs by MTT assay; format: functional, cell-based; procedure, shortened: as §1
SNU668 = assay: Cytotoxicity against human SNU668 cells assessed as cell viability at 10 uM after 24 hrs by MTT assay; format: functional, cell-based; procedure, shortened: as §1
SNU739 [7] = assay: Cytotoxicity against human SNU739 cells assessed as cell viability at 10 uM after 24 hrs by MTT assay
HepG2 [8] = assay: Cytotoxicity against human HepG2 cells assessed as cell viability at 10 uM after 24 hrs by MTT assay; format: functional, cell-based; procedure, shortened: as §3
Casein kinase II [9] = biological target: T1, Casein kinase II (Homo sapiens, UniProt P19784+P67870+P68400); assay: (§4) Inhibition of human CK2 assessed as residual activity by KinaseProfiler assay; format: protein-complex assay
[10] = biological target: Casein kinase II subunit alpha (Homo sapiens) (UniProt P68400); assay: Inhibition of recombinant human CK2alpha assessed as inhibition of phosphorylation of GST-CS at 10 uM by Coomassie brilliant blue staining based autoradiography
AGS [11] = assay: Induction of apoptosis in TRAIL-resistant human AGS cells assessed as cell death at 10 uM after 24 hrs and subsequently treated with TRAIL 200 ng/ml for 2 hr by Annexin-V-FLUOS staining; format: functional, cell-based
Procedure, shortened: (§5)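 Cells were left untreated or pretreated with the inhibitor at 10 µM for 24 h, then exposed to TRAIL (200 ng/mL) for 2 h. They were then washed with PBS and stained with Annexin-V-FLUOS/propidium iodide for 15 min. Apoptotic cells were counted by fluorescence microscopy. Viability was assessed in parallel by MTT. Data are given as mean ± SD.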

Casein kinase II [12] = biological target: T1, Casein kinase II; assay: Competitive inhibition of human CK2 assessed as competitive with respect to ATP; format: protein-complex assay
MKN-28 [13] = assay: Induction of apoptosis in TRAIL-resistant human MKN28 cells assessed as cell death at 10 uM after 24 hrs and subsequently treated with TRAIL 200 ng/ml for 2 hr by Annexin-V-FLUOS staining; format: functional, cell-based; procedure, shortened: as §5
MKN-1 [14] = assay: Induction of apoptosis in TRAIL-resistant human MKN1 cells assessed as cell death at 10 uM after 24 hrs and subsequently treated with TRAIL 200 ng/ml for 2 hr by Annexin-V-FLUOS staining; format: functional, cell-based; procedure, shortened: as §5
[15] = biological target: Casein kinase II (Homo sapiens) (UniProt P67870+P68400+P19784); assay: as §4; format: protein-complex assay
[16] = biological target: Casein kinase II subunit alpha (Homo sapiens) (UniProt P68400); assay: Inhibition of recombinant human CK2alpha assessed as inhibition of phosphorylation of GST-CS by Coomassie brilliant blue staining based autoradiography
HepG2 [17] = assay: Induction of apoptosis in TRAIL-resistant human HepG2 cells assessed as cell death at 10 uM after 24 hrs and subsequently treated with TRAIL 200 ng/ml for 2 hr by Annexin-V-FLUOS staining; format: functional, cell-based; procedure, shortened: as §5
SK-HEP1 [18] = assay: Induction of apoptosis in TRAIL-resistant human SKHEP1 cells assessed as cell death at 10 uM after 24 hrs and subsequently treated with TRAIL 200 ng/ml for 2 hr by Annexin-V-FLUOS staining; format: functional, cell-based; procedure, shortened: as §5
SNU739 [19] = assay: Induction of apoptosis in TRAIL-resistant human SNU739 cells assessed as cell death at 10 uM after 24 hrs and subsequently treated with TRAIL 200 ng/ml for 2 hr by Annexin-V-FLUOS staining; format: functional, cell-based; procedure, shortened: as §5

Q: For `Brc1c(Br)c(Br)c2[nH]nnc2c1Br`, which Activity (SNU878) is on record?
A: Its Activity is “Active”.

Q: What about the Activity (SK-HEP1 [1]) of the same compound?
A: Its Activity is “Active”.

Q: And the Activity (MKN-28 [2])?
A: The Activity was “Active”.

Q: What about the Activity (TE-2 [3]) of the same compound?
A: The Activity was “Active”.

Q: And the Activity (TE-2 [4])?
A: The Activity was “Active”.

Q: What about the Activity (SNU761) of the same compound?
A: Its Activity is “Active”.

Q: And the Activity (NCI-N87)?
A: Its Activity is “Active”.

Q: And the Activity (SNU484)?
A: Its Activity is “Active”.

Q: What about the Activity (Hep 3B2) of the same compound?
A: The Activity was “Active”.

Q: What about the Activity (MKN-74) of the same compound?
A: The Activity was “Active”.

Q: What about the Activity (AGS [5]) of the same compound?
A: The Activity was “Active”.

Q: What about the Activity (MKN-1 [6]) of the same compound?
A: The Activity was “Active”.

Q: And the Activity (MKN-45)?
A: The Activity was “Active”.

Q: And the Activity (SNU668)?
A: The Activity was “Active”.

Q: And the Activity (SNU739 [7])?
A: Its Activity is “Active”.

Q: What about the Activity (HepG2 [8]) of the same compound?
A: Its Activity is “Active”.

Q: `CCOC(=O)C1=C(C)N=c2s/c(=C\c3cc(O)c(O)c(O)c3)c(=O)n2C1c1ccc(Cl)cc1` (centres undefined) was tested. Which IC50 (Casein kinase II [9]) did it give?
A: Its IC50 is 8.79 µM.

Q: What about the inhibition [10] of the same compound?
A: The inhibition was “Active”.

Q: Which Activity (AGS [11]) does the source give for `CCOC(=O)C1=C(C)N=c2s/c(=C\c3ccc(O)c(O)c3)c(=O)n2C1c1ccc(Cl)cc1` (centres undefined) here?
A: The Activity was “Active”.

Q: What about the Ki (Casein kinase II [12]) of the same compound?
A: Its Ki is 0.78 µM.

Q: What about the Activity (MKN-28 [13]) of the same compound?
A: Its Activity is “Active”.

Q: What about the Activity (MKN-1 [14]) of the same compound?
A: The Activity was “Active”.

Q: What about the Activity (SNU878) of the same compound?
A: Its Activity is “Active”.

Q: And the Activity (SK-HEP1 [1])?
A: Its Activity is “Active”.

Q: And the Activity (MKN-28 [2])?
A: Its Activity is “Active”.

Q: What about the Activity (TE-2 [3]) of the same compound?
A: Its Activity is “Active”.

Q: And the Activity [15]?
A: Its Activity is “Active”.

Q: And the inhibition [16]?
A: The inhibition was “Active”.

Q: What about the inhibition [10] of the same compound?
A: Its inhibition is “Active”.

Q: And the Activity (TE-2 [4])?
A: Its Activity is “Active”.

Q: And the Activity (SNU761)?
A: Its Activity is “Active”.

Q: And the Activity (NCI-N87)?
A: Its Activity is “Active”.

Q: And the Activity (HepG2 [17])?
A: The Activity was “Active”.

Q: What about the Activity (SK-HEP1 [18]) of the same compound?
A: The Activity was “Active”.

Q: What about the Activity (SNU484) of the same compound?
A: Its Activity is “Active”.

Q: What about the Activity (Hep 3B2) of the same compound?
A: Its Activity is “Active”.

Q: What about the Activity (SNU739 [19]) of the same compound?
A: The Activity was “Active”.

Q: And the Activity (MKN-74)?
A: Its Activity is “Active”.

Q: What about the Activity (AGS [5]) of the same compound?
A: The Activity was “Active”.

Q: And the Activity (MKN-1 [6])?
A: Its Activity is “Active”.

Q: And the Activity (MKN-45)?
A: The Activity was “Active”.

Q: What about the Activity (SNU668) of the same compound?
A: The Activity was “Active”.

Q: What about the Activity (SNU739 [7]) of the same compound?
A: Its Activity is “Active”.

Q: And the Activity (HepG2 [8])?
A: The Activity was “Active”.
